# Columns and labels:
# Assay type in all cases: organism-based
# Conditions in all cases: in vivo, icv_or_intrathecal
# [1] = Toxicity in ddY mouse assessed as induction of adverse symptoms at 2.2 nmol dosed via intracerebroventricular injection
# Summary of the method: (§1)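 Male ddY mice (11−13 g, 3 weeks old), three per compound. Doses, quantified by LC-MS against a weighed standard, were given in 10 μL water, injected slowly over 5 s into the ventricle: 2 mm lateral to the skull midline, 3 mm rostral to the anterior ear-base line, 3 mm deep. Water served as vehicle control. Death time and behavioural symptoms were recorded.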
# [2] = Toxicity in ddY mouse assessed as death time at 2.2 nmol dosed via intracerebroventricular injection; summary of the method: as §1
# [3] = Toxicity in ddY mouse assessed as induction of scratching at 2.2 nmol dosed via intracerebroventricular injection; summary of the method: as §1
# [4] = Toxicity in ddY mouse assessed as induction of spasms at 2.2 nmol dosed via intracerebroventricular injection; summary of the method: as §1
# [5] = Toxicity in ddY mouse assessed as induction of sudden jumping at 2.2 nmol dosed via intracerebroventricular injection; summary of the method: as §1
# [6] = Toxicity in ddY mouse assessed as induction of adverse symptoms at 4.4 nmol dosed via intracerebroventricular injection; summary of the method: as §1
# [7] = Toxicity in ddY mouse assessed as death time at 4.4 nmol dosed via intracerebroventricular injection; summary of the method: as §1
# [8] = Toxicity in ddY mouse assessed as induction of sudden jumping at 1.1 nmol dosed via intracerebroventricular injection; summary of the method: as §1
# [9] = Toxicity in ddY mouse assessed as death time at 1.1 nmol dosed via intracerebroventricular injection; summary of the method: as §1
# [10] = Toxicity in ddY mouse assessed as induction of spasms at 1.1 nmol dosed via intracerebroventricular injection; summary of the method: as §1
# [11] = Toxicity in ddY mouse assessed as induction of scratching at 1.1 nmol dosed via intracerebroventricular injection; summary of the method: as §1
smiles,measurement,setting,value
C=C(C)[C@]1(O)CN[C@H](C(=O)O)[C@H]1CC(=O)O,Activity,[1],Non-Toxic
same,Activity,[2],Non-Toxic
C=C(C)[C@@]1(O)CN[C@H](C(=O)O)[C@H]1CC(=O)O,Activity,[3],Toxic
same,Activity,[4],Toxic
same,Activity,[2],Non-Toxic
same,Activity,[5],Toxic
CC(C)=CCN[C@@H](CCC(=O)O)C(=O)O,Activity,[6],Non-Toxic
same,Activity,[7],Non-Toxic
CC(C)=CCN[C@H](C(=O)O)[C@H](O)CC(=O)O (relative stereo),Activity,[6],Non-Toxic
same,Activity,[7],Non-Toxic
C=C(C)[C@H]1CN[C@H](C(=O)O)[C@H]1CC(=O)O [KAINIC ACID],Activity,[8],Toxic
same,Time,[9],15 to 30 min
same,Activity,[10],Toxic
same,Activity,[11],Toxic
